{
  "source": "paper PMC9401513",
  "about": "(Clinical Cancer Research, 2021)",
  "format_in_all_cases": "in vivo, human",
  "key": {"[1]": {"tested_on": "patients with advanced solid tumors", "experiment": "Adverse events graded by NCI-CTCAE v4.03 in phase I patients", "conditions": "every 3 weeks, N = 112", "method_in_brief": "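Test compound was given by IV infusion over about 60 min every 3 weeks in sequential dose-escalation cohorts to adults with advanced solid tumors (ECOG 0–1). Adverse events were graded by NCI-CTCAE v4.03 over all cycles and tabulated as treatment-related by dose level. G-CSF was permitted after cycle 1. Antiemetics and corticosteroids were given at the physician's discretion.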"}, "advanced TNBC": {"tested_on": "advanced TNBC", "experiment": "Objective tumor response by RECIST v1.1, TNBC", "conditions": "every 3 weeks", "method_in_brief": "(§1)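 Investigators assessed tumor response by RECIST v1.1 every 6 weeks (every-3-weeks cohorts) or every 8 weeks (every-2-weeks cohorts). CR and PR in expansion cohorts were confirmed by repeat assessment at least 4 weeks later, and ORR was calculated. NSCLC patients were preselected for moderate-to-high tumor PTK7 by IHC. Later TNBC patients were preselected for moderately high-to-high PTK7. Ovarian cancer patients were platinum-resistant and not preselected.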"}, "[2]": {"tested_on": "platinum-resistant ovarian cancer", "experiment": "Objective tumor response by RECIST v1.1, ovarian cancer", "method_in_brief": "as §1"}, "[3]": {"conditions": "every 2 weeks, N = 19, (95% CI)"}, "[4]": {"conditions": "every 3 weeks, N = 44, (95% CI)"}},
  "data": [
    {"molecule": "cofetuzumab pelidotin (conjugate, chains of the INN, looked up, auristatin-0101 payload, vc linker) VH: QVQLVQSGPEVKKPGASVKVSCKASGYTFTDYAVHWVRQAPGKRLEWIGVISTYNDYTYNNQDFKGRVTMTRDTSASTAYMELSRLRSEDTAVYYCARGNSYFYALDYWGQGTSVTVSS VL: EIVLTQSPATLSLSPGERATLSCRASESVDSYGKSFMHWYQQKPGQAPRLLIYRASNLESGIPARFSGSGSGTDFTLTISSLEPEDFAVYYCQQSNEDPWTFGGGTKLEIK", "values": [
      {"measurement": "temporary discontinuations due to TRAEs", "setting": "[1]", "value": 14.3, "unit": "%"},
      {"measurement": "treatment-related peripheral sensory neuropathy (all grade 1 or 2)", "setting": "[1]", "value": 12.5, "unit": "%"},
      {"measurement": "patients died on study", "setting": "[1]; mostly disease progression", "value": 15.2, "unit": "%"},
      {"measurement": "TRAE Alopecia, Grade 1", "setting": "[1]; all cycles", "value": "13 (11.6) n (%)"},
      {"measurement": "TRAE Alopecia, Grade 2", "setting": "[1]; all cycles", "value": "33 (29.5) n (%)"},
      {"measurement": "TRAE Alopecia, Grade 3", "setting": "[1]; all cycles", "value": "0 n (%)"},
      {"measurement": "TRAE Alopecia, Grade 4", "setting": "[1]; all cycles", "value": "0 n (%)"},
      {"measurement": "TRAE Alopecia, Total", "setting": "[1]; all cycles", "value": "46 (41.1) n (%)"},
      {"measurement": "TRAE Arthralgia, Grade 1", "setting": "[1]; all cycles", "value": "16 (14.3) n (%)"},
      {"measurement": "TRAE Arthralgia, Grade 2", "setting": "[1]; all cycles", "value": "2 (1.8) n (%)"},
      {"measurement": "TRAE Arthralgia, Grade 3", "setting": "[1]; all cycles", "value": "1 (0.9) n (%)"},
      {"measurement": "TRAE Arthralgia, Grade 4", "setting": "[1]; all cycles", "value": "0 n (%)"},
      {"measurement": "TRAE Arthralgia, Total", "setting": "[1]; all cycles", "value": "19 (17.0) n (%)"},
      {"measurement": "TRAE Decreased appetite, Grade 1", "setting": "[1]; all cycles", "value": "11 (9.8) n (%)"},
      {"measurement": "TRAE Decreased appetite, Grade 2", "setting": "[1]; all cycles", "value": "7 (6.3) n (%)"},
      {"measurement": "TRAE Decreased appetite, Grade 3", "setting": "[1]; all cycles", "value": "0 n (%)"},
      {"measurement": "TRAE Decreased appetite, Grade 4", "setting": "[1]; all cycles", "value": "0 n (%)"},
      {"measurement": "TRAE Decreased appetite, Total", "setting": "[1]; all cycles", "value": "18 (16.1) n (%)"},
      {"measurement": "TRAE Diarrhea, Grade 1", "setting": "[1]; all cycles", "value": "8 (7.1) n (%)"},
      {"measurement": "TRAE Diarrhea, Grade 2", "setting": "[1]; all cycles", "value": "8 (7.1) n (%)"},
      {"measurement": "TRAE Diarrhea, Grade 3", "setting": "[1]; all cycles", "value": "1 (0.9) n (%)"},
      {"measurement": "TRAE Diarrhea, Grade 4", "setting": "[1]; all cycles", "value": "0 n (%)"},
      {"measurement": "TRAE Diarrhea, Total", "setting": "[1]; all cycles", "value": "17 (15.2) n (%)"},
      {"measurement": "TRAE Fatigue, Grade 1", "setting": "[1]; all cycles", "value": "19 (17.0) n (%)"},
      {"measurement": "TRAE Fatigue, Grade 2", "setting": "[1]; all cycles", "value": "19 (17.0) n (%)"},
      {"measurement": "TRAE Fatigue, Grade 3", "setting": "[1]; all cycles", "value": "3 (2.7) n (%)"},
      {"measurement": "TRAE Fatigue, Grade 4", "setting": "[1]; all cycles", "value": "0 n (%)"},
      {"measurement": "TRAE Fatigue, Total", "setting": "[1]; all cycles", "value": "41 (36.6) n (%)"},
      {"measurement": "TRAE Headache, Grade 1", "setting": "[1]; all cycles", "value": "13 (11.6) n (%)"},
      {"measurement": "TRAE Headache, Grade 2", "setting": "[1]; all cycles", "value": "19 (17.0) n (%)"},
      {"measurement": "TRAE Headache, Grade 3", "setting": "[1]; all cycles", "value": "5 (4.5) n (%)"},
      {"measurement": "TRAE Headache, Grade 4", "setting": "[1]; all cycles", "value": "0 n (%)"},
      {"measurement": "TRAE Headache, Total", "setting": "[1]; all cycles", "value": "37 (33.0) n (%)"},
      {"measurement": "TRAE Myalgia, Grade 1", "setting": "[1]; all cycles", "value": "11 (9.8) n (%)"},
      {"measurement": "TRAE Myalgia, Grade 2", "setting": "[1]; all cycles", "value": "3 (2.7) n (%)"},
      {"measurement": "TRAE Myalgia, Grade 3", "setting": "[1]; all cycles", "value": "1 (0.9) n (%)"},
      {"measurement": "TRAE Myalgia, Grade 4", "setting": "[1]; all cycles", "value": "0 n (%)"},
      {"measurement": "TRAE Myalgia, Total", "setting": "[1]; all cycles", "value": "15 (13.4) n (%)"},
      {"measurement": "TRAE Nausea, Grade 1", "setting": "[1]; all cycles", "value": "28 (25.0) n (%)"},
      {"measurement": "TRAE Nausea, Grade 2", "setting": "[1]; all cycles", "value": "21 (18.8) n (%)"},
      {"measurement": "TRAE Nausea, Grade 3", "setting": "[1]; all cycles", "value": "1 (0.9) n (%)"},
      {"measurement": "TRAE Nausea, Grade 4", "setting": "[1]; all cycles", "value": "0 n (%)"},
      {"measurement": "TRAE Nausea, Total", "setting": "[1]; all cycles", "value": "50 (44.6) n (%)"},
      {"measurement": "TRAE Neutropenia, Grade 1", "setting": "[1]; all cycles", "value": "0 n (%)"},
      {"measurement": "TRAE Neutropenia, Grade 2", "setting": "[1]; all cycles", "value": "4 (3.6) n (%)"},
      {"measurement": "TRAE Neutropenia, Grade 3", "setting": "[1]; all cycles", "value": "17 (15.2) n (%)"},
      {"measurement": "TRAE Neutropenia, Grade 4", "setting": "[1]; all cycles", "value": "11 (9.8) n (%)"},
      {"measurement": "TRAE Neutropenia, Total", "setting": "[1]; all cycles", "value": "32 (28.6) n (%)"},
      {"measurement": "TRAE Peripheral sensory neuropathy, Grade 1", "setting": "[1]; all cycles", "value": "7 (6.3) n (%)"},
      {"measurement": "TRAE Peripheral sensory neuropathy, Grade 2", "setting": "[1]; all cycles", "value": "7 (6.3) n (%)"},
      {"measurement": "TRAE Peripheral sensory neuropathy, Grade 3", "setting": "[1]; all cycles", "value": "0 n (%)"},
      {"measurement": "TRAE Peripheral sensory neuropathy, Grade 4", "setting": "[1]; all cycles", "value": "0 n (%)"},
      {"measurement": "TRAE Peripheral sensory neuropathy, Total", "setting": "[1]; all cycles", "value": "14 (12.5) n (%)"},
      {"measurement": "TRAE Vomiting, Grade 1", "setting": "[1]; all cycles", "value": "10 (8.9) n (%)"},
      {"measurement": "TRAE Vomiting, Grade 2", "setting": "[1]; all cycles", "value": "14 (12.5) n (%)"},
      {"measurement": "TRAE Vomiting, Grade 3", "setting": "[1]; all cycles", "value": "4 (3.6) n (%)"},
      {"measurement": "TRAE Vomiting, Grade 4", "setting": "[1]; all cycles", "value": "0 n (%)"},
      {"measurement": "TRAE Vomiting, Total", "setting": "[1]; all cycles", "value": "28 (25.0) n (%)"},
      {"measurement": "CR", "setting": "advanced TNBC; N = 29", "value": 0, "unit": "N"},
      {"measurement": "PR", "setting": "advanced TNBC; N = 29", "value": 6, "unit": "N"},
      {"measurement": "ORR", "setting": "advanced TNBC; N = 29, (95% CI)", "value": "21 (8–40) %"},
      {"measurement": "mDOR", "setting": "advanced TNBC; N = 29, (95% CI)", "value": "4.3 (1.3–10.2) mo"},
      {"measurement": "mPFS", "setting": "advanced TNBC; N = 29, (95% CI)", "value": "1.5 (1.4–4.3) mo"},
      {"measurement": "CR (number)", "setting": "[2]; 2.1 mg/kg every 3 weeks", "value": 1},
      {"measurement": "CR (number)", "setting": "[2]; 2.8 mg/kg every 2 weeks", "value": 1},
      {"measurement": "PR (number)", "setting": "[2]; 2.8 mg/kg every 2 weeks", "value": 2},
      {"measurement": "CR (number)", "setting": "[2]; 3.2 mg/kg every 2 weeks", "value": 1},
      {"measurement": "PR (number)", "setting": "[2]; 3.2 mg/kg every 2 weeks", "value": 1},
      {"measurement": "overall objective response rate", "setting": "[2]; both regimens, n = 63", "value": 27, "unit": "%"},
      {"measurement": "patients achieving CR", "setting": "[2]; every 2 weeks", "value": 11, "unit": "%"},
      {"measurement": "patients achieving PR", "setting": "[2]; every 2 weeks", "value": 16, "unit": "%"},
      {"measurement": "ORR", "setting": "[2]; [3]", "value": "26 (9–51) %"},
      {"measurement": "mDOR", "setting": "[2]; [3]", "value": "6.5 (3.9–8.3) mo"},
      {"measurement": "mPFS", "setting": "[2]; [3]", "value": "3.8 (3.1–7.4) mo"},
      {"measurement": "patients achieving CR", "setting": "[2]; every 3 weeks", "value": 7, "unit": "%"},
      {"measurement": "patients achieving PR", "setting": "[2]; every 3 weeks", "value": 21, "unit": "%"},
      {"measurement": "ORR", "setting": "[2]; [4]", "value": "27 (15–43) %"},
      {"measurement": "mDOR", "setting": "[2]; [4]", "value": "4.2 (2.8–8.3) mo"},
      {"measurement": "mPFS", "setting": "[2]; [4]", "value": "2.9 (2.3–5.5) mo"}
    ]}
  ]
}
